According to ChEMBL document CHEMBL1129338, “Inhibitors of acyl-CoA:cholesterol O-acyltransferase. synthesis and pharmacological activity of (+/-)-2-dodecyl-alpha-phenyl-N-(2,4,6-trimethoxyphenyl)-2H-tetrazole-5- acetamide and structurally related tetrazole amide derivatives” (J Med Chem, 1996):

Columns and labels:
[1] = target: T1, Sterol O-acyltransferase 1 (Rattus norvegicus, UniProt O70536); test: In vitro inhibitory activity against acyl coenzyme A:cholesterol acyltransferase 1 of liver microsomes isolated from cholesterol-fed rats.
T1 sequence (O70536 whole entry): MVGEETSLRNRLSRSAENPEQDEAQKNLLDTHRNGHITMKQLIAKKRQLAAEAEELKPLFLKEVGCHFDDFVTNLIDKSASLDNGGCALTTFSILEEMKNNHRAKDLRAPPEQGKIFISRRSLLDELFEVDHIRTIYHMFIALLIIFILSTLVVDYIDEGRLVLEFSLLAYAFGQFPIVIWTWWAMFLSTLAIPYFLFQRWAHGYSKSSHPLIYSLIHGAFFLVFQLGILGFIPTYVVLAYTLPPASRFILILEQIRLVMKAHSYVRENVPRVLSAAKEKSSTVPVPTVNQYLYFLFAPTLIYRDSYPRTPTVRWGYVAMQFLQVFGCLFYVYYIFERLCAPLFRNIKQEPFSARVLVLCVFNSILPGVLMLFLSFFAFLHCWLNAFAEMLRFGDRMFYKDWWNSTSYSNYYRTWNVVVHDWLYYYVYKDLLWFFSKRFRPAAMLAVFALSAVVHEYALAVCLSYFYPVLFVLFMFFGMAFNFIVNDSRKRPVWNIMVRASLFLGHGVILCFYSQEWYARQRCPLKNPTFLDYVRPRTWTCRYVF
In short: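 ACAT inhibition was measured in hepatic microsomes isolated from cholesterol-fed rats. Each determination was run in triplicate, and IC50 was reported.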

Rattus norvegicus [2] = test: Percent change in total cholesterol (TC) in cholic acid (0.5%)-, cholesterol (1.5%) -, and peanut oil (5.5%)- fed rats at a dose 30 mg/kg.; assay type: functional
[3] = target: T2, Sterol O-acyltransferase 1 (Mus musculus) (UniProt Q61263); test: In vitro inhibitory activity against acyl coenzyme A:cholesterol acyltransferase 1 in cell culture assay using murine IC-21 macrophages at 0.1 uM
T2 sequence (whole entry): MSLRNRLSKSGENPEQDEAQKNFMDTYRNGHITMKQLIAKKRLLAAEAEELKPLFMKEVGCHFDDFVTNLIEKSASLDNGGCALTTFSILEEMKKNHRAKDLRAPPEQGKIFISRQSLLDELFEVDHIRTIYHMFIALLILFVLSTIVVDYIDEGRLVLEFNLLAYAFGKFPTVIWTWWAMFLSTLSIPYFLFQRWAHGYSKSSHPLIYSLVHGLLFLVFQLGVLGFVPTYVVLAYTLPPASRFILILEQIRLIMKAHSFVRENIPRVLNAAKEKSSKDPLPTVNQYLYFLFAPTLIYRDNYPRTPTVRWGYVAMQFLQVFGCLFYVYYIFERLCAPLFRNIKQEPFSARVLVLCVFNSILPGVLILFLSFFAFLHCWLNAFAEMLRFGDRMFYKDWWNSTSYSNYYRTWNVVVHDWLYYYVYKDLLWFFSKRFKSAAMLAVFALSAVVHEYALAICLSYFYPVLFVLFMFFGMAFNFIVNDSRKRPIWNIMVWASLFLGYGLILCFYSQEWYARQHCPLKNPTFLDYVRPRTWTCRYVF
In short: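 IC-21 mouse macrophages were preincubated 16 h in serum-free DMEM with 20 µM albumin and phosphatidylserine/cholesterol vesicles. The vesicles were sonicated in 150 mM NaCl, 5 mM MOPS, 1 mM EDTA, pH 7.4, and filter-sterilized. Medium was then replaced with serum-free DMEM containing the compound in DMSO at 0.1 µM. Percent inhibition was read, with cell protein measured by the Lowry method.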

Oryctolagus cuniculus [4] = test: % change in total cholesterol(TC) versus progression control (PC) with out drug intervention in chronic cholesterol-fed rabbit model at a dose of 25 mg/kg; assay type: functional
In short: (§1)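 Male New Zealand rabbits (1-1.5 kg) were meal-fed 50 g/day of chow with 0.5% cholesterol, 3% coconut oil and 3% peanut oil. After 1 week, compound was added to the diet for 2 weeks at 5 or 25 mg/kg. Plasma total cholesterol came from cardiac blood of fasted animals after nitrogen asphyxiation. It was compared with cholesterol-fed progression controls or with T0, the start of drug intervention, when plasma cholesterol was taken 24 h after the drug meal.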

Oryctolagus cuniculus [5] = test: % change in total cholesterol(TC) versus progression control (PC) with out drug intervention in chronic cholesterol-fed rabbit model at a dose of 5 mg/kg; assay type: functional; in short: as §1
Rattus norvegicus [6] = test: Change in total cholesterol in Chronic Cholesterol-Fed rat model at dose 30 mg/kg; assay type: functional
In short: (§2)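 Rats ate a high-fat, high-cholesterol diet for 14 days. During the second week they received the test compound daily by gavage at 30 mg/kg, in a carboxymethylcellulose/Tween-20 aqueous vehicle. Plasma lipids (total cholesterol, HDL-C, non-HDL-C) were read as percent change.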

Oryctolagus cuniculus [7] = test: Percent change in total cholesterol(TC) versus (T0)- at which drug intervention begins at a dose of 25 mg/kg in the chronic cholesterol-fed rabbit model; assay type: functional; in short: as §1
Rattus norvegicus [8] = test: Percent change in High Density Lipoproteins (HDL) in Chronic Cholesterol -Fed rat model at a dose 30 mg/kg; assay type: functional; in short: as §2
Oryctolagus cuniculus [9] = test: Dose response in cholesterol fed rabbit after oral administration; assay type: functional
In short: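 Cholesterol-fed rabbit model with oral dosing across a dose series, 8 animals per dose. Plasma cholesterol reduction was averaged at each dose. ED50, the dose lowering plasma total cholesterol 50%, was calculated from these mean responses with the median-effect equation.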

Oryctolagus cuniculus [10] = test: Oral bioactivity expressed as %inhibition after 4 hours of drug administration (dose 25 mg/kg) in rabbit bioassay; assay type: functional
In short: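 Plasma was taken before dosing and at 1, 2 and 4 h. Plasma (0.2 mL) was hexane-extracted, dried and redissolved in chloroform/methanol 2:1. It was then tested for ACAT inhibition in the liver microsomal assay alongside spiked standards and a 2.5 µM CI-976 reference.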

Rattus norvegicus [11] = test: In vitro percent decrease in cholesterol activity at 30 mg/kg in acute rat screen; assay type: functional; settings: in the assay text read “In vivo” for “In vitro”
In short: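 Rats received a single gavage dose of 30 mg/kg, suspended in carboxymethylcellulose/Tween-20 in water, followed by one high-fat, high-cholesterol meal. The read-out was inhibition of the overnight rise in plasma total cholesterol, as percent change.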

Rattus norvegicus [12] = test: Percent change in non High Density Lipoproteins (HDL) in Chronic Cholesterol -Fed rat model at a dose 30 mg/kg
Rattus norvegicus [13] = test: % change in total cholesterol in Chronic Cholesterol-Fed rat model at dose 30 mg/kg; assay type: functional; in short: as §2

| IC50 [1] [nM] | inhibition [3] [%] | SMILES | Change (Rattus norvegicus [2]) [%] | also measured |
| --- | --- | --- | --- | --- |
| – | 47 | CCCCCCCCCCCCn1nnc(C(C(=O)Nc2c(C(C)C)cccc2C(C)C)c2ccccc2)n1 (stereo unspecified) | <66 | Change (Oryctolagus cuniculus [4]): <73%; Change (Oryctolagus cuniculus [5]): <61%; Change (Rattus norvegicus [6]): <38%; Change (Oryctolagus cuniculus [7]): <43%; Change (Rattus norvegicus [8]): 27%; ED50 (Oryctolagus cuniculus [9]): 1.2 mg/kg; inhibition in vivo at 25 mg/kg (Oryctolagus cuniculus [10]): 96%; Decrease (Rattus norvegicus [11]): 66%; Change (Rattus norvegicus [12]): <40% |
| 480 | 9 | CCCCCCCCCCCCn1nnc(CCC(=O)Nc2c(OC)cc(OC)cc2OC)n1 | – | – |
| 85 | 4 | CCCCCCCCCCCCn1nnc(C(C(=O)Nc2ncccc2C)c2ccccc2)n1 (stereo unspecified) | <52 | – |
| > 5000 | 8 | CCCCCCCCCCCCn1nnc(C(C(=O)Nc2c(C(C)C)cccc2C(C)C)c2nnn[nH]2)n1 (stereo unspecified) | <37 | – |
| 24 | 66 | CCCCCCCCCCCCn1nnc(CC(=O)Nc2c(OC)cc(OC)cc2OC)n1 | <60 | – |
| 26 | 24 | CCCCCCCCCCCCn1nnc(C(C(=O)Nc2c(C(C)C)cccc2C(C)C)c2ccccn2)n1 (stereo unspecified) | <64 | – |
| 13 | 66 | CCCCCCCCCCCCn1nnc(C(C(=O)Nc2c(C)nn(C)c2C)c2ccccc2)n1 (stereo unspecified) | <62 | Change (Rattus norvegicus [8]): 28%; Decrease (Rattus norvegicus [11]): 66% |
| 5 | 91 | CCCCCCCCCCCCn1nnc(CC(=O)Nc2c(C(C)C)cccc2C(C)C)n1 | <64 | Change (Rattus norvegicus [13]): <42%; Change (Rattus norvegicus [8]): 82%; Change (Rattus norvegicus [12]): <63% |
| > 5000 | 7 | CCCCCCCCCCCCn1nnc(C(C#N)C(=O)Nc2c(C(C)C)cccc2C(C)C)n1 (stereo unspecified) | <75 | – |
| 3350 | 1 | CCCCCCCCCCCCn1nnc(C(C(=O)NC(C)(C)C)c2ccccc2)n1 (stereo unspecified) | 1 | – |
| 6 | 95 | CCCCCCCCCCCCc1nnn(CC(=O)Nc2c(C(C)C)cccc2C(C)C)n1 | <68 | Change (Rattus norvegicus [13]): <72%; Change (Rattus norvegicus [8]): 165%; Decrease (Rattus norvegicus [11]): 68%; Change (Rattus norvegicus [12]): <81% |
| 30 | 17 | CCCCCCCCCCCCn1nnc(CCC(=O)Nc2c(C(C)C)cccc2C(C)C)n1 | <47 | – |
| 56 | 61 | CCCCCCCCCCCCc1nnn(CC(=O)Nc2c(OC)cc(OC)cc2OC)n1 | <69 | Change (Rattus norvegicus [13]): <44%; Change (Rattus norvegicus [8]): 3%; Decrease (Rattus norvegicus [11]): 69%; Change (Rattus norvegicus [12]): <46% |
| 244 | 10 | CCCCCCCCCCCCn1nnc(C(C(=O)NC2CC2)c2ccccc2)n1 (stereo unspecified) | <62 | – |

Second part, the molecule before the results:

| SMILES | IC50 [1] [nM] | inhibition [3] [%] | Change (Rattus norvegicus [2]) [%] | also measured |
| --- | --- | --- | --- | --- |
| CCCCCCCCCCCCn1nnc(C2(C(=O)Nc3c(OC)cc(OC)cc3OC)CCCC2)n1 | 63 | 16 | <56 | – |
| CCCCCCCCCCCCn1nnc(C(C(=O)Nc2ccc(F)cc2F)c2ccccc2)n1 (stereo unspecified) | 31 | 1 | <70 | – |
| CCCCCCCCCCCCn1nnc(C(C)(C)C(=O)Nc2c(OC)cc(OC)cc2OC)n1 | 33 | 34 | <69 | – |
| CCCCCCCCCCCCn1nnc(C(C#N)C(=O)Nc2c(OC)cc(OC)cc2OC)n1 (stereo unspecified) | 13600 | 7 | <27 | – |
| CCCCCCCCCCCCCCCCn1nnc(C(C(=O)Nc2c(OC)cc(OC)cc2OC)c2ccccc2)n1 (stereo unspecified) | 53 | 55 | <47 | Change (Rattus norvegicus [8]): 16%; Change (Rattus norvegicus [12]): -9% |
| CCCCCCCCCCCCn1nnc(C(C(=O)Nc2ccc3c(C)cc(C)nc3n2)c2ccccc2)n1 (stereo unspecified) | 1540 | 49 | 8 | – |
| CCCCCCCCCCCCn1nnc(C(C(=O)Nc2c(OC)cc(OC)cc2OC)c2ccc(OC)cc2)n1 (stereo unspecified) | 200 | 61 | <57 | – |
| CCCCCCCCn1nnc(C(C(=O)Nc2c(OC)cc(OC)cc2OC)c2ccccc2)n1 (stereo unspecified) | 270 | 13 | <39 | – |
| CCCCCCCCCCCCn1nnc(C(Cc2ccccc2)C(=O)Nc2c(OC)cc(OC)cc2OC)n1 (stereo unspecified) | 49 | 77 | <73 | Change (Rattus norvegicus [13]): <48%; Change (Rattus norvegicus [8]): 27%; inhibition in vivo at 25 mg/kg (Oryctolagus cuniculus [10]): 0%; Change (Rattus norvegicus [12]): <50% |
| CCCCCCCCCCCCn1nnc(C(=O)Nc2c(C(C)C)cccc2C(C)C)n1 | 1060 | 33 | 23 | – |
| CCCCCCCCCCCCn1nnc(C(C(=O)Nc2c(OC)cc(OC)cc2OC)c2ccc(F)cc2)n1 (stereo unspecified) | 36 | 46 | <68 | Change (Rattus norvegicus [8]): 12%; Change (Rattus norvegicus [12]): <53% |
| CCCCCCCCCCCCn1nnc(C(C(=O)Nc2c(OC)cc(OC)cc2OC)C2CCCCC2)n1 (stereo unspecified) | 28 | 8 | <61 | – |
| CCCCCCCCCCCCn1nnc(C(C(=O)Nc2ccccc2)c2ccccc2)n1 (stereo unspecified) | 480 | 46 | 38 | – |
| CCCCCCCCCCCCn1nnc(C(C(=O)Nc2c(OC)cc(OC)cc2OC)c2ccccn2)n1 (stereo unspecified) | 59 | 23 | <60 | – |
| CCCCCCCCCCCCn1nnc(C(C(=O)Nc2ccccn2)c2ccccc2)n1 (stereo unspecified) | 480 | 8 | 22 | – |
| CCCCCCCCCCCCn1nnc(C(C(=O)Nc2c(OC)cc(OC)cc2OC)c2ccc(-c3ccccc3)cc2)n1 (stereo unspecified) | 221 | 10 | <43 | – |
| CCCCCCCCCCCCn1nnc(C(C(=O)Nc2c(OC)cc(OC)cc2OC)c2ccc(N(C)C)cc2)n1 (stereo unspecified) | 659 | 0 | <62 | – |
| CCCCCCCCCCCCn1nnc(C(C(=O)Nc2c(OC)ncnc2OC)c2ccccc2)n1 (stereo unspecified) | 13 | 39 | <56 | Decrease (Rattus norvegicus [11]): 66% |
| CCCCCCCCCCCCn1nnc(C(F)C(=O)Nc2c(OC)cc(OC)cc2OC)n1 (stereo unspecified) | 1760 | – | – | – |
